Laboratory results as given in ChEMBL document CHEMBL1122039, “Design of more potent and selective antagonists of the antidiuretic responses to arginine-vasopressin devoid of antidiuretic agonism” (J Med Chem, 1982).
Numbered stars: 1 amine (or outer) side, 2 acyl side, 3 side chain; on linkers, the order of the positions; unused ones are H or OH. Bridge positions count the residues as written; N and C are the ends. Peptide text beside a SMILES is read from it. X1 = O=C(CC1(S[*:2])CCCCC1)[*:1]

Experiments:
Rattus norvegicus [1] = species on record: Rattus norvegicus; assay: In vitro anti-oxytocic activity in rat uterus (0.5 mM Mg2+); type: functional; conditions: read-out: pA2 (converted)
Rattus norvegicus [2] = species on record: Rattus norvegicus; assay: In vitro anti-oxytocic activity in rat uterus (no Mg2+); type: functional; conditions: read-out: pA2 (converted)
Rattus norvegicus [3] = species on record: Rattus norvegicus; assay: Antivasopressor activity in rats.; type: functional, organism-based; conditions: read-out: pA2 (converted)
Method in brief: (§1)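 Intravenous vasopressor assay in phenoxybenzamine-treated rats under urethane anesthesia, with the USP posterior pituitary standard as agonist. Antagonist given at a high and a low dose.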

Rattus norvegicus [4] = species on record: Rattus norvegicus; assay: Effective dose required for anti-vasopressor activity in phenoxybenzamine-treated rats under urethane anesthesia; type: functional; method in brief: as §1
Rattus norvegicus [5] = species on record: Rattus norvegicus; assay: Effective dose required for antiantidiuretic activity in rats.; type: functional, Urine
Method in brief: (§2)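 Antidiuretic assay in rats under ethanol anesthesia. Antagonist given at two doses, a high and a low one. The USP posterior pituitary standard was injected 20 min later, or 10 min later for non-agonist analogues.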

[6] = ED ratio (anti-oxytocic ED/antiantidiuretic ED) of the compound; type: functional, Urine
[7] = Selectivity ratio for antioxyticic potency to antidiuretic potency; type: functional, Urine
[8] = Selectivity ratio for anti-vasopressor potency to antidiuretic potency; type: functional, Urine
Rattus norvegicus [9] = assay: In vivo anti-oxytocic activity in rat uterus; type: functional, organism-based; conditions: read-out: pA2 (converted)
Rattus norvegicus [10] = species on record: Rattus norvegicus; assay: Effective dose required for anti-oxytocic activity in rat uterus; type: functional
[11] = ED ratio (anti-vasopressor ED/antiantidiuretic ED) of the compound; type: functional, Urine
Rattus norvegicus [12] = species on record: Rattus norvegicus; assay: Antiantidiuretic activity in rats.; type: functional, organism-based; conditions: Urine, read-out: pA2 (converted); method in brief: as §2

`CC(C)[C@@H]1NC(=O)[C@H](Cc2ccccc2)NC(=O)[C@@H](C)NC(=O)CC2(CCCCC2)SSC[C@@H](C(=O)N2CCC[C@H]2C(=O)N[C@@H](CCCN=C(N)N)C(=O)NCC(N)=O)NC(=O)[C@H](CC(N)=O)NC1=O` showed a Kb (Rattus norvegicus [1]) of 9770 nM, a Kb (Rattus norvegicus [2]) of 692 nM and a Kb (Rattus norvegicus [3]) of 1620 nM. For the same compound, the Effective dose (Rattus norvegicus [4]) was 177 nM/kg.

Work on `CC(C)C[C@H]1NC(=O)CC2(CCCCC2)SSC[C@@H](C(=O)N2CCC[C@H]2C(=O)N[C@@H](CCCN=C(N)N)C(=O)NCC(N)=O)NC(=O)[C@H](CC(N)=O)NC(=O)[C@H](C(C)C)NC(=O)[C@H](Cc2ccccc2)NC1=O` yielded a Kb (Rattus norvegicus [1]) of 41.7 nM, a Kb (Rattus norvegicus [2]) of 47.9 nM and an Effective dose (Rattus norvegicus [5]) of 1.2 nM/kg. It also gave an ED ratio [6] of 51, a Selectivity [7] of 16 and a Selectivity [8] of 170. It also gave a Kb (Rattus norvegicus [3]) of 355 nM, a Kb (Rattus norvegicus [9]) of 891 nM and an Effective dose (Rattus norvegicus [10]) of 61 nM/kg. The ED ratio [11] was 22, the Effective dose (Rattus norvegicus [4]) was 26 nM/kg and the Kb (Rattus norvegicus [12]) was 16.2 nM.

For `CC(C)[C@@H]1NC(=O)[C@H](Cc2ccccc2)NC(=O)[C@@H](CCCN=C(N)N)NC(=O)CC2(CCCCC2)SSC[C@@H](C(=O)N2CCC[C@H]2C(=O)N[C@@H](CCCN=C(N)N)C(=O)NCC(N)=O)NC(=O)[C@H](CC(N)=O)NC1=O`, the Kb (Rattus norvegicus [2]) was > 10000 nM, the Effective dose (Rattus norvegicus [5]) was >90 nM/kg and the Kb (Rattus norvegicus [3]) was 3980 nM. The Effective dose (Rattus norvegicus [4]) was ~260 nM/kg and the Kb (Rattus norvegicus [12]) was > 1260 nM.

Compound `CC(C)[C@@H]1NC(=O)[C@H](Cc2ccccc2)NC(=O)[C@@H](Cc2ccc(O)cc2)NC(=O)CC2(CCCCC2)SSC[C@@H](C(=O)N2CCC[C@H]2C(=O)N[C@H](CCCN=C(N)N)C(=O)NCC(N)=O)NC(=O)[C@H](CC(N)=O)NC1=O` has a Kb (Rattus norvegicus [1]) of 16.6 nM, a Kb (Rattus norvegicus [2]) of 10.2 nM and an Effective dose (Rattus norvegicus [5]) of 6.3 nM/kg. The Kb (Rattus norvegicus [3]) was 8.91 nM, the Kb (Rattus norvegicus [9]) was 117 nM and the Effective dose (Rattus norvegicus [10]) was 8.1 nM/kg. It also gave an Effective dose (Rattus norvegicus [4]) of 0.6 nM/kg and a Kb (Rattus norvegicus [12]) of 93.3 nM.

Compound `CC(C)[C@@H]1NC(=O)[C@H](Cc2ccccc2)NC(=O)[C@@H](Cc2ccc(O)cc2)NC(=O)CC2(CCCCC2)SSC[C@@H](C(=O)N2CCC[C@H]2C(=O)N[C@@H](CCCN=C(N)N)C(=O)NCC(N)=O)NC(=O)[C@H](CC(N)=O)NC1=O` has a Kb (Rattus norvegicus [1]) of 16.6 nM, a Kb (Rattus norvegicus [2]) of 7.76 nM and an ED ratio [6] of 3.1. The Selectivity [7] was 1, the Selectivity [8] was 1 and the Kb (Rattus norvegicus [3]) was 3.89 nM. It also gave a Kb (Rattus norvegicus [9]) of 97.7 nM, an Effective dose (Rattus norvegicus [10]) of 6.9 nM/kg and an ED ratio [11] of 0.13. For the same compound, the Kb (Rattus norvegicus [12]) was 30.9 nM.

For `CC(C)[C@@H]1NC(=O)[C@H](Cc2ccccc2)NC(=O)CNC(=O)CC2(CCCCC2)SSC[C@@H](C(=O)N2CCC[C@H]2C(=O)N[C@@H](CCCN=C(N)N)C(=O)NCC(N)=O)NC(=O)[C@H](CC(N)=O)NC1=O` (GFVNCPRG-NH2; linker N-5 via X1), the Kb (Rattus norvegicus [1]) was > 20000 nM and the Kb (Rattus norvegicus [2]) was 2880 nM.

Compound `CC[C@@H](C)[C@H]1NC(=O)CC2(CCCCC2)SSC[C@@H](C(=O)N2CCC[C@H]2C(=O)N[C@@H](CCCN=C(N)N)C(=O)NCC(N)=O)NC(=O)[C@H](CC(N)=O)NC(=O)[C@H](C(C)C)NC(=O)[C@H](Cc2ccccc2)NC1=O` has a Kb (Rattus norvegicus [2]) of 10.5 nM, an Effective dose (Rattus norvegicus [5]) of 0.7 nM/kg and a Kb (Rattus norvegicus [3]) of 115 nM. It also gave a Kb (Rattus norvegicus [9]) of 617 nM, an Effective dose (Rattus norvegicus [10]) of 44 nM/kg and an Effective dose (Rattus norvegicus [4]) of 8.2 nM/kg. The Kb (Rattus norvegicus [12]) was 10.5 nM.

Compound `CC(C)[C@@H]1NC(=O)[C@H](Cc2ccccc2)NC(=O)[C@H](Cc2ccc(O)cc2)NC(=O)CC2(CCCCC2)SSC[C@@H](C(=O)N2CCC[C@H]2C(=O)N[C@@H](CCCN=C(N)N)C(=O)NCC(N)=O)NC(=O)[C@H](CC(N)=O)NC1=O` has a Kb (Rattus norvegicus [1]) of 49 nM, a Kb (Rattus norvegicus [2]) of 45.7 nM and a Kb (Rattus norvegicus [3]) of 10.7 nM. It also gave a Kb (Rattus norvegicus [9]) of 339 nM and an Effective dose (Rattus norvegicus [10]) of 26 nM/kg.

`CC(C)[C@@H]1NC(=O)[C@H](Cc2ccccc2)NC(=O)[C@@H](Cc2ccccc2)NC(=O)CC2(CCCCC2)SSC[C@@H](C(=O)N2CCC[C@H]2C(=O)N[C@@H](CCCN=C(N)N)C(=O)NCC(N)=O)NC(=O)[C@H](CC(N)=O)NC1=O` showed an Effective dose (Rattus norvegicus [5]) of 0.67 nM/kg, a Kb (Rattus norvegicus [3]) of 8.71 nM and a Kb (Rattus norvegicus [9]) of 120 nM. It also gave an Effective dose (Rattus norvegicus [10]) of 8.9 nM/kg, an Effective dose (Rattus norvegicus [4]) of 0.58 nM/kg and a Kb (Rattus norvegicus [12]) of 8.51 nM.

For `CC(C)[C@@H]1NC(=O)[C@H](Cc2ccccc2)NC(=O)[C@@H](C(C)C)NC(=O)CC2(CCCCC2)SSC[C@@H](C(=O)N2CCC[C@H]2C(=O)N[C@@H](CCCN=C(N)N)C(=O)NCC(N)=O)NC(=O)[C@H](CC(N)=O)NC1=O`, the Kb (Rattus norvegicus [1]) was 129 nM, the Kb (Rattus norvegicus [2]) was 12.6 nM and the Effective dose (Rattus norvegicus [5]) was 2.3 nM/kg. For the same compound, the ED ratio [6] was 96, the Selectivity [7] was 31 and the Selectivity [8] was 92. For the same compound, the Kb (Rattus norvegicus [3]) was 389 nM, the Kb (Rattus norvegicus [9]) was 3240 nM and the Effective dose (Rattus norvegicus [10]) was 220 nM/kg. It also gave an ED ratio [11] of 12, an Effective dose (Rattus norvegicus [4]) of 27 nM/kg and a Kb (Rattus norvegicus [12]) of 33.1 nM.
